Results from ChEMBL document CHEMBL1157970, “Quercetin as the active principle of Hypericum hircinum exerts a selective inhibitory activity against MAO-A: extraction, biological analysis, and computational study” (J Nat Prod, 2006).
Calls of active or inactive are those of the source.

Tests used:
Mus musculus [1] = assay: Increase in duration of immobility in CD1 mouse at 10 mg/kg, ip by forced swimming test relative to control; format: functional, organism-based; set-up: dose 10 mg/kg
How it was run: (§1)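 Male CD1 mice, 25-28 g, n = 10 per group. Two-day protocol: 15-min pretest swim in a cylinder of 25 °C water. After 24 h, a 10-min videotaped test session 60 min after ip injection of drug suspended in 0.5% CMC, given at 0.01 mL/g. Immobility time is compared with naïve and CMC groups by two-way ANOVA and Duncan test, p < 0.05.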

Mus musculus [2] = assay: Increase in duration of immobility in CD1 mouse at 10 mg/kg, ip by forced swimming test relative to carboxy methyl cellulose; format: functional, organism-based; set-up: dose 10 mg/kg; how it was run: as §1
[3] = biological target: T1, Amine oxidase [flavin-containing] A (Bos taurus, UniProt P21398); assay: Inhibition of bovine MAO-A by fluorimetric method
T1 sequence (P21398 whole entry): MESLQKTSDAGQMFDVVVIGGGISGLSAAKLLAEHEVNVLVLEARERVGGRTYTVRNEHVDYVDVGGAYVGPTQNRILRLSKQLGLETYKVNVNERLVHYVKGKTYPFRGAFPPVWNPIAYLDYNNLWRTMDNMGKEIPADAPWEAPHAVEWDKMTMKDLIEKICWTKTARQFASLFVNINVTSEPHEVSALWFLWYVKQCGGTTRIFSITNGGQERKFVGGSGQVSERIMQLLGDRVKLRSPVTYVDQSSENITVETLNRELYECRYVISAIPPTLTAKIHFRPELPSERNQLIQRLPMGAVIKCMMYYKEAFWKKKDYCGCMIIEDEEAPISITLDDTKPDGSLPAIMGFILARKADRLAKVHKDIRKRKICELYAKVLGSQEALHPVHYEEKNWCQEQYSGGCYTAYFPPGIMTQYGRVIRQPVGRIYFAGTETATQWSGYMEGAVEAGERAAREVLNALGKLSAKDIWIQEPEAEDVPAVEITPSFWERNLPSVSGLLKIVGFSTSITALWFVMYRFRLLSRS
How it was run: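 Beef brain mitochondria (6 mg/mL) in K3PO4 buffer pH 7.4 with kynuramine substrate (four concentrations, 5 μM to 0.1 mM). Preincubated 30 min at 38 °C with 0.5 μM L-deprenyl to isolate MAO-A. Drug in DMSO; incubated 30 min at 38 °C, stopped with HClO4, supernatant into NaOH, read fluorimetrically. Means of three or more experiments run in duplicate.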

[4] = biological target: T2, Amine oxidase [flavin-containing] B (Bos taurus, UniProt P56560); assay: Inhibition of bovine MAO-B by fluorimetric method
T2 sequence (P56560 whole entry): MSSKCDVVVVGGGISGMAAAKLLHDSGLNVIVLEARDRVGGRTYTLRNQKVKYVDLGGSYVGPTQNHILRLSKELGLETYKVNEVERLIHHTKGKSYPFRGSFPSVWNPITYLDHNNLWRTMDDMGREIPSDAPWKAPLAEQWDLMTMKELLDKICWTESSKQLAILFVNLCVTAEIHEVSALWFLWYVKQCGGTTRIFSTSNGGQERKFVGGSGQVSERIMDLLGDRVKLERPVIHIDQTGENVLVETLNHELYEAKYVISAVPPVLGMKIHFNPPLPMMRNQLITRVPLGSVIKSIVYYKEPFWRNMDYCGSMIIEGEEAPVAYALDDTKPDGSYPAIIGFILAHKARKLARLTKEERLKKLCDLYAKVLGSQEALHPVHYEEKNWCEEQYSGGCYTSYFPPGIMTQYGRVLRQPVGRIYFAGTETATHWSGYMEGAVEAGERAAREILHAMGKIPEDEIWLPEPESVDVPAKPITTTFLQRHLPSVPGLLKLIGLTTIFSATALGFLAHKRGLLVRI
How it was run: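 Bovine brain mitochondria (6 mg/mL) in 0.25 M potassium phosphate buffer pH 7.4; preincubated 30 min at 38 °C with 0.05 μM clorgyline to isolate MAO-B. Kynuramine substrate at four levels, 5 μM to 0.1 mM; inhibitor added from DMSO; 30 min at 38 °C, stopped with HClO4, centrifuged, supernatant into 0.1 N NaOH, fluorimetric read-out. Means of ≥3 experiments in duplicate.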

Mus musculus [5] = assay: Induction of behavioral effects in CD1 mouse at 1 mg/kg, ip by forced swimming test relative to control; format: functional, organism-based; set-up: dose 1 mg/kg; how it was run: as §1
Mus musculus [6] = assay: Induction of behavioral effects in CD1 mouse at 1 mg/kg, ip by forced swimming test relative to carboxy methyl cellulose; format: functional, organism-based; set-up: dose 1 mg/kg; how it was run: as §1
Mus musculus [7] = assay: Induction of behavioral effects in CD1 mouse at 10 mg/kg, ip by forced swimming test relative to control; format: functional, organism-based; set-up: dose 10 mg/kg; how it was run: as §1
Mus musculus [8] = assay: Induction of behavioral effects in CD1 mouse at 10 mg/kg, ip by forced swimming test relative to carboxy methyl cellulose; format: functional, organism-based; set-up: dose 10 mg/kg; how it was run: as §1
Mus musculus [9] = assay: Effect on duration of immobility in CD1 mouse at 1 mg/kg, ip by forced swimming test relative to control; format: functional, organism-based; set-up: dose 1 mg/kg; how it was run: as §1
Mus musculus [10] = assay: Effect on duration of immobility in CD1 mouse at 1 mg/kg, ip by forced swimming test relative to carboxy methyl cellulose; format: functional, organism-based; set-up: dose 1 mg/kg; how it was run: as §1
Mus musculus [11] = assay: Effect on duration of immobility in CD1 mouse at 10 mg/kg, ip by forced swimming test relative to control; format: functional, organism-based; set-up: dose 10 mg/kg; how it was run: as §1
Mus musculus [12] = assay: Effect on duration of immobility in CD1 mouse at 10 mg/kg, ip by forced swimming test relative to carboxy methyl cellulose; format: functional, organism-based; set-up: dose 10 mg/kg; how it was run: as §1
Mus musculus [13] = assay: Increase in duration of immobility in CD1 mouse at 1 mg/kg, ip by forced swimming test relative to control; format: functional, organism-based; set-up: dose 1 mg/kg; how it was run: as §1
Mus musculus [14] = assay: Increase in duration of immobility in CD1 mouse at 1 mg/kg, ip by forced swimming test relative to carboxy methyl cellulose; format: functional, organism-based; set-up: dose 1 mg/kg; how it was run: as §1

O=c1c(O)c(-c2ccc(O)c(O)c2)oc2cc(O)cc(O)c12 [QUERCETIN]
0.01 µM: IC50 [3]
inactive: Activity (Mus musculus [5]) | Activity (Mus musculus [6]) | Activity (Mus musculus [7]) | Activity (Mus musculus [8]) | Activity (Mus musculus [9]) | Activity (Mus musculus [10]) | Activity (Mus musculus [11]) | Activity (Mus musculus [12])
active: Activity (Mus musculus [1]) | Activity (Mus musculus [2]) | Activity (Mus musculus [13]) | Activity (Mus musculus [14])
20 µM: IC50 [4]
